High-throughput results from PubChem BioAssay.
An excerpt weighted towards active compounds, which were near 1.9% of everything screened.
Ins promoter up: MIN6 insulin promoter up-regulation; MIN6 insulin promoter-GFP reporter, high-content imaging; active compounds read high; z-score at 5 µM; hit rate 0.3% among 190,000; AID 1625;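 active = z-score above 3 at 5 µM with at least 500 cells counted in the well; inconclusive = wells under 500 cells, flagged as cytotoxic or low count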
HSV replic up: increases HSV replication in cells. maximum fold increase. AID 1956. HSV replication augmentation in cells, fold increase. hit rate 0.005% among 220,000; in the data active = maximum fold increase above about 1.5; inconclusive = no clear call, values can overlap the other calls; tested in PC3 cells
Furin inh: human furin inhibition. purified furin, fluorogenic substrate cleavage. inhibition, % at 20 µM or 30 µM. hit rate 0.061% among 220,000. AID 463115; in the data active = inhibition above about 25%
Target sequence (P09958 108-714 limits assumed): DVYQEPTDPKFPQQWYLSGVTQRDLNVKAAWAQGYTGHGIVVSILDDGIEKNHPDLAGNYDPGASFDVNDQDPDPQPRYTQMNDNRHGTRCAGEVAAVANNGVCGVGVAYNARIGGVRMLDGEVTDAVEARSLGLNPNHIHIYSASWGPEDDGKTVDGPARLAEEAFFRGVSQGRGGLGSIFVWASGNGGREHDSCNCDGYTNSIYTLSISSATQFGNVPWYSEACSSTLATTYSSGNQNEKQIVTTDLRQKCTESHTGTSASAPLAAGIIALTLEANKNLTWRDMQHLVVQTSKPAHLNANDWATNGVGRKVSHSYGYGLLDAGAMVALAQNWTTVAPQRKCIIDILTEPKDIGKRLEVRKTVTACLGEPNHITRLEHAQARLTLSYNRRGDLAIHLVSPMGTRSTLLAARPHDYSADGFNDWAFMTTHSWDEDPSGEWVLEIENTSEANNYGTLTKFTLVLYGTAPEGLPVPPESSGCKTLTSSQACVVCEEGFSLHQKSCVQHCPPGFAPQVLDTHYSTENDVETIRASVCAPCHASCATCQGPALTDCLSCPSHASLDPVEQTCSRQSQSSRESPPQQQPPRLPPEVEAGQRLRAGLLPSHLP
Autophagy HCS: autophagy modulation, high-content screen. MEF GFP-LC3 puncta imaging; test concentration mostly 10 µM. calls only at 10 µM (by protocol). hit rate 0.98% among 190,000;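 active = percentage of spot-positive cells more than 3 SD above its plate mean, without a fluorescence outlier flag or 80% toxicity; inconclusive = no clear call, values can overlap the other calls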;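 note: spot-positive cell cutoff set from DMSO-treated cells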
bCat nuc transl: modulators of beta-catenin nuclear translocation; HeLa beta-catenin nuclear translocation, immunofluorescence imaging; nuclear translocation activity, % at 5 µM; hit rate 0.3% among 190,000; AID 1665;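 active = nuclear translocation activity above 50% at 5 µM, with a well cell count of 50 or more; inconclusive = wells under 50 cells across six images, flagged as toxic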;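 note: per-cell ratio of nuclear to cytoplasmic median beta-catenin stain intensity; plate controls were DMSO negative control for no effect and GSK-3 inhibitor IX positive control for full effect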
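System: Human HeLa cells, endogenous beta-catenin | Compound dosing: 5 µM primary, 0.02–20 µM confirmation | Timing: 24 h compound exposure at 37°C, 5% CO2 | Measured by: Fluorescence imaging of beta-catenin antibody stain plus DAPI | Read-out basis: % activation of per-cell nuclear versus cytoplasmic median beta-catenin signal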
MT stabilize HCS: microtubule stabilization, imaging screen | % tubulin-high responders, % at 10 µM | HeLa tubulin immunostaining HCS, 24 h; share of cells brighter than vehicle mean+2SD | hit rate 0.83% among 200,000;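 active = plate Z-score above 3 for both tubulin-high and condensed-nucleus cell shares, with cell loss under 80%, at 10 µM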;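 note: anti alpha tubulin signal scored within the nucleus-defined area of each cell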
The depositor's hits bear a star; i = inactive; ? = inconclusive; . = no result given; + = active, no number.

SMILES	Ins promoter up	HSV replic up	Furin inh	Autophagy HCS	bCat nuc transl	MT stabilize HCS
Cc1ccc(C2=NN(C(=S)Nc3ccccc3)C(c3ccco3)C2)cc1 (centres undefined)	-0.42	i	-25.6	i	-2.1	1.6
CC1=NNC(=O)C1CCC(=O)N/N=C/c1ccc(C)cc1 (centres undefined)	3.3*	i	-21.5	.	0.0	.
CC(C)C(C)(C#N)NC(=O)CSc1nnc(C(F)(F)F)n1C (centres undefined)	3.02*	i	-23.4	i	-1.4	2.9
CCOc1ccc(-c2cc(C(=O)N3CCN(C)CC3)c3ccccc3n2)cc1	0.77	i	-16.9	i	.	2.2
CCOC(=O)C1CCCN(C(=O)c2ccc(CNS(=O)(=O)c3ccc(C)cc3)cc2)C1 (centres undefined)	-0.28	i	-25.7	i	-0.2	2.5
C/C(=N\NC(=O)c1ccc(CN2CCc3ccccc3C2)cc1)c1ccccc1O	-0.14	i	-11.7	i	0.6	1.8
COC(=O)c1sc(N2C(=O)c3oc4ccccc4c(=O)c3C2c2cccs2)nc1C (centres undefined)	-0.13	i	-10.8	+	1.0	3.6
COc1cc(/C=N/NC(=O)c2nc(-c3ccccc3)n(-c3ccccc3)n2)ccc1O	0.03	i	-16.1	i	-1.1	2.8
O=C(CSc1ncnc2[nH]ncc12)Nc1cccc(Oc2ccccc2)c1	0.23	i	-25.6	i	-2.1	5.1
O=C(CCl)Nc1cc(SCC(O)CO)cc([N+](=O)[O-])c1 (centres undefined)	?	i	-19.3	+	11.0	92.9
O=C(NC1CCCCC1)c1cc(Cl)ccc1[N+](=O)[O-]	0.18	i	-17.8	i	0.8	1.4
O=C(c1cccs1)N1N=C(c2ccccc2)CC1c1ccccc1O (centres undefined)	-0.32	i	-10.7	i	-1.0	1.7
COc1ccc(N=C2SC(C(N)=O)CC(=O)N2Cc2ccc3c(c2)OCO3)cc1 (centres undefined)	0.33	i	-26.8	.	1.3	.
CC1(C)CC(=O)C=C(N=CC2=C(O)CC(C)(C)CC2=O)C1	2.2	i	-11.9	i	-4.7	4.0
COc1ccc(C2CC(=O)c3c(O)cc(O)cc3O2)c(CC=C(C)C)c1OC (centres undefined)	.	i	.	.	.	.
CCN1CCN(c2ncc3c(n2)CC(c2cc(OC)c(OC)c(OC)c2)CC3=O)CC1 (centres undefined)	-3.96	i	3.4	i	140.9*	32.5*
COc1cccc(-c2cc(C(=O)Nc3cc(OC)c(OC)c(OC)c3)no2)c1	-0.34	i	-21.3	i	.	49.5*
CCOC(=O)N1CCC(n2c(=S)[nH]c3cc(OCC)c(OCC)cc3c2=O)CC1	-0.24	i	-16.6	+	.	2.3
CC(=O)c1cccc(NC(=O)Nc2c(C)nn(C)c2C)c1	0.19	i	-11.6	+	.	2.5
Cc1cc(/C=C2\SC(=Nc3ccc(F)cc3)NC2=O)c(C)n1-c1ccc(S(N)(=O)=O)cc1	-2.38	i	-7.7	i	160.2*	14.0
CCNC(=O)CON=C1c2ccccc2-c2ccccc21	0.4	i	-23.9	+	-2.9	2.4
Cc1nn(CC(=O)Nc2ccc3c(c2)nc2n3CCN(C3CCCCC3)C2)c(=O)c2ccccc12	-0.36	i	-28.9	i	1.3	4.2
CC/C(=N/Nc1cccc(Cl)c1)c1cnnc(SC)n1	0.33	i	-6.9	i	4.2	5.6
O=C(Nc1ccc(Cl)c(S(=O)(=O)N2CCOCC2)c1)c1ccc(OCC2CCCO2)cc1 (centres undefined)	0.71	i	-25.9	i	-2.9	2.4
Nc1cc(=O)[nH]n1C1CCCC1	0.48	i	-17.0	i	-3.0	2.4
SMILES	Ins promoter up	HSV replic up	Furin inh	Autophagy HCS	bCat nuc transl	MT stabilize HCS
CCOC(=O)C(=Cc1ccc(Br)cc1)C(=O)OCC	-1.34	i	1.2	.	0.3	.
C=CCn1cnc2c(c1=O)c1nc3ccccc3nc1n2/N=C/c1cc(OC)c(OC)c(OC)c1	-0.59	i	2.6	+	-7.0	8.5
Cc1cc2nc(SCC(=O)Nc3ccccc3C(=O)O)[nH]c2cc1C	1.14	i	-2.6	i	-4.8	2.7
O=C(/C(=C/c1ccc(Cl)cc1)c1nc2ccccc2[nH]1)c1cccs1	?	i	-3.1	+	6.7	27.5*
CCCn1c(SCC(=O)N2CCCc3ccccc32)nc2c1c(=O)n(C)c(=O)n2C	1.21	.	-25.8	i	0.1	2.1
N/C(=N\OC(=O)C1CCCCC1)c1cccc([N+](=O)[O-])c1	3.01*	i	-15.0	i	-1.1	1.2
O=C(NCC1CCCO1)C1CCN(S(=O)(=O)N2CCCC2)CC1 (centres undefined)	3.58*	i	-1.2	i	-0.4	1.7
O=C1NC(NS(=O)(=O)c2ccc(Cl)cc2)(C(F)(F)F)C(=O)N1CCc1ccccc1 (centres undefined)	0.31	i	-7.2	.	-1.0	.
Cc1ccc(-c2ccc(SCC(=O)c3ccccc3)nn2)cc1	-0.33	i	-9.8	i	-0.9	5.0
CCN1CCN(c2ccc(NC(=O)c3cccc(OCc4ccccc4)c3)cc2)CC1	.	i	-5.9	i	-10.2	2.2
COc1ccc(NC(=S)NC(NC(=O)c2cccc(Cl)c2)C(Cl)(Cl)Cl)c([N+](=O)[O-])c1 (centres undefined)	.	i	-19.9	+	1.6	5.7
CN(C)CCCOc1cccc(Oc2ccccc2)c1	0.11	i	-27.1	i	-0.7	4.1
Cc1ccc(C(=O)N2CCSCC2)cc1	0.88	i	-24.8	i	.	1.9
CCc1ccc(-c2cc(C(F)(F)F)n3nc(C(=O)Nc4c(C)nn(Cc5ccccc5Cl)c4C)cc3n2)s1	-2.96	i	-6.1	+	-0.4	2.2
COc1ccc(CN2C3CCCC2CC(NC(=O)/C=C/c2ccccc2)C3)cc1 (centres undefined)	0.21	i	-29.0	+	1.2	2.2
O=C(NCCCN1CCCC1)[C@H](CSCc1ccccc1)N1Cc2ccccc2C1=O	0.12	i	-15.0	.	1.1	.
Cc1c(-c2nc(N)nc(Nc3ccccc3)n2)oc2ccccc12	-0.14	i	-20.8	i	-1.2	24.7*
O=C(NC(=S)NC1CCCc2ccccc21)c1ccco1 (centres undefined)	-0.81	i	-22.2	+	-1.0	4.3
Cc1ccsc1CN(C)C(=O)CCc1nnc(COc2ccccc2)o1	.	i	-18.1	i	-0.5	0.9
CCOC(=O)C1(CC2CC2)CCN(Cc2cnc(-c3ccc(OC)cc3)nc2)CC1	-1.61	i	-12.4	i	-2.2	1.8
Cc1ccc(NCc2n[nH]c(=S)n2Cc2ccccc2)cc1Cl	.	i	-23.3	i	0.4	1.1
COc1ccc(C(=S)N2CCN(c3cccc(Cl)c3)CC2)c(OC)c1	-0.53	i	-19.5	i	106.6*	17.9*
Cc1cc(C(=O)NCCN2CCN(c3cccc(Cl)c3)CC2)n(-c2ccccc2)n1	1.84	i	-22.1	i	58.7*	14.1
COc1ccc(N(CC(=O)Nc2ccc3c(c2)OCO3)S(=O)(=O)c2ccc(F)cc2)cc1	-0.33	i	-17.0	+	-0.9	1.8
